# Screens: PubChem, several laboratories
# A selection: hits, their analogues and other compounds. The true share with any hit is near 1.4%.
# Fh CTSL1 inh – blocks F. hepatica cathepsin L1 in PFM18AAP counter-screen | inhibition, % at 5.96 µM | 300,000 compounds, 0.49% hits | recombinant F. hepatica cathepsin L1, Z-Leu-Arg-MCA fluorescence | AID 1906;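 active = inhibition above the mean of all tested compounds plus 3 SD, set per screening campaign, cut at about 17% in these data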;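 note: 0% = plate median of test compound wells and 100% = 1 µM Z-Phe-Ala-diazomethylketone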
# UBC9 SUMO inh – blocks human SUMOylation mediated by UBC9; P63279; HTRF SUMOylation assay, SAE1/SAE2 + UBC9, in vitro; inhibition, % at 35 µM; 290,000 compounds, 0.36% hits; AID 2006; in the data active = inhibition above about 50%, passing the limit was not always enough
# Target sequence (P63279 whole entry, looked up): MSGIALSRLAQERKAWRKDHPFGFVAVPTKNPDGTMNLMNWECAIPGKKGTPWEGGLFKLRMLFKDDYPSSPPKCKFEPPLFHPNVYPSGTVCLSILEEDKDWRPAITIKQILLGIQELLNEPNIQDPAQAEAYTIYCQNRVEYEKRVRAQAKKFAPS
# Neddylation inh – blocks human cullin neddylation | AID 651699 | P61081+Q13564 | inhibition, % at 25 µM | 360,000 compounds, 0.58% hits | TR-FRET cullin neddylation, biochemical; in the data active = inhibition above about 36%
# UCH37 DUB inh – human UCH37 deubiquitinating enzyme inhibition; inhibition, % (no concentration beside the values); purified proteasome/UCH37, Ub-AMC cleavage fluorescence; 330,000 compounds, 0.33% hits;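 active = mean inhibition over replicate wells above about 20%, limit read from the data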;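 note: 0% = compound-free wells with enzyme and 100% = wells lacking proteasome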
# Target sequence (Q9Y5K5 whole entry, looked up): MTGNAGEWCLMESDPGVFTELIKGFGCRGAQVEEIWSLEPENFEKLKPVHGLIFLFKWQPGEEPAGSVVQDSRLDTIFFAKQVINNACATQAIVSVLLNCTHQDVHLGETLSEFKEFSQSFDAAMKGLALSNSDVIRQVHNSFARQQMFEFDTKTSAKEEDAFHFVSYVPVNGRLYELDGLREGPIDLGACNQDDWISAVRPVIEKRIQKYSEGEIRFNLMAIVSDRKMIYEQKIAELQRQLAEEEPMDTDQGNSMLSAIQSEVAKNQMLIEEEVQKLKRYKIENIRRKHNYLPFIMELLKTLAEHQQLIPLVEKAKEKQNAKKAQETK
#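 Material: Human UCH37 enzyme supplied as purified proteasome complex | Schedule: 30 min compound-proteasome preincubation then 25 min substrate reaction, room temperature | Detection: AMC fluorescence from Ub-AMC cleavage, excitation 355 nm, emission 460 nm | Benchmarks: Wells without proteasome as full block, compound-free enzyme plus substrate as uninhibited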
# * = called active by the depositor; i = inactive; nt = no result shown.
SMILES,Fh CTSL1 inh,UBC9 SUMO inh,Neddylation inh,UCH37 DUB inh
COCc1cc(=O)[nH]c(N=C(N)Nc2ccccc2C)n1,nt,nt,nt,29.2*
COc1ccccc1-c1nc(C(=O)NCC2CCCO2)cc2c1[nH]c1ccccc12 (stereo not given),6.3,20.0,31.0,-30.2
O=C(Nc1sc2c(c1C(=O)N1CCOCC1)CCCCC2)c1cccnc1,18.9*,5.2,-5.7,6.2
O=C(Nc1ccccc1Cl)c1c(F)c(F)c(F)c(F)c1F,0.0,nt,3.3,5.3
C=CCOc1ccc(C(CC)=NO)cc1OC,nt,nt,nt,-0.3
O=C1C=C(NCCN2CCOCC2)C(=O)c2cnccc21,100.1*,84.2*,nt,nt
Oc1ccc(C=NNC(=S)N2CCOCC2)cc1,nt,nt,nt,8.5
O=C1/C(=C/c2ccco2)Oc2c1ccc(O)c2CN1CCCCC1,-4.1,60.9*,16.8,-2.0
Cc1nn(CCO)c2nc(-c3cccs3)cc(C(F)(F)F)c12,3.6,8.7,nt,-343.6
COc1ccc(OCc2cc(C(=O)NC3CCOCC3)no2)c2ccccc12,1.6,-2.0,-4.6,24.3*
O=C(COC(=O)CNC(=O)C1CCCCC1)Nc1ccc(Cl)cc1F,33.5*,-2.3,-0.7,-1.8
O=C(NCCC1=CCCCC1)C1CCN(S(=O)(=O)c2cnc[nH]2)CC1,0.1,6.8,-4.1,20.4*
N#CCOc1ccc2oc(-c3ccco3)cc(=O)c2c1,2.9,52.4*,nt,nt
CC(=NNC(=S)NCCc1ccccc1)c1ccc(C)cc1,nt,nt,nt,0.2
NC(=S)N/N=C\c1ccc(-c2cccc(Cl)c2Cl)o1,19.5*,23.7,-0.6,nt
CCOc1cc(C=NNC(=O)COc2ccc(C)cc2)ccc1OC(=O)c1cccs1,nt,nt,nt,0.5
Cc1cc(=O)n2[nH]c(-c3ccsc3-n3c(C)ccc3C)cc2n1,-3.1,64.8*,10.7,3.8
O=C(COc1ccc2c3c(c(=O)oc2c1)CCC3)NCCN1CCOCC1,4.8,-1.5,25.0,-15.4
Cc1ccccc1CS(=O)(=O)c1nnc([C@H](CC(C)C)NC(=O)OC(C)(C)C)o1,82.2*,24.1,0.4,-0.6
CCOc1cc(/C=N/NC(N)=S)cc(Br)c1OCc1ccccc1C,2.9,16.0,4.8,nt
COC(=O)C(=NOCc1ccc(C#N)cc1)c1c(C)nn(C)c1C,nt,nt,nt,4.6
Cc1ccccc1NC(=O)NNC(=O)c1ccc2ccccc2c1,nt,-4.8,-0.1,0.8
O=C(N/N=C/c1cc(Cl)cc([N+](=O)[O-])c1O)c1cc(-c2ccccn2)nc2ccccc12,4.2,86.6*,-26.7,nt
CCOc1cc(/C=N/N=C(\N)c2nonc2N)cc(Br)c1OCc1cccc2ccccc12,1.6,55.6*,-5.9,nt
COc1ccc(-n2ncc3c(N4CCCCC4)ncnc32)cc1,2.4,5.5,38.5*,2.2
SMILES,Fh CTSL1 inh,UBC9 SUMO inh,Neddylation inh,UCH37 DUB inh
Cc1cccn2c(=O)c(/C=N/O)c(NCc3ccccc3)nc12,-0.9,22.5,42.7*,nt
CC1CN(CC(=NO)C23CC4CC(CC(C4)C2)C3)CC(C)O1 (stereo not given),nt,nt,nt,1.5
Cc1cccc(N=C2C(=O)Nc3c(Cl)cccc32)c1,6.0,-13.4,6.6,3.0
COc1ccccc1/C=N/NC(=O)c1ccccc1NS(=O)(=O)c1ccc(C)cc1,10.4,-7.7,51.5*,nt
CC(C)CN(CCNC(=O)CN1C(=O)COc2ccc(S(=O)(=O)N3CCC(C)CC3)cc21)CC(C)C,19.9*,3.3,-7.7,2.2
CN(C)C(=NO)c1c(Cl)cccc1Cl,nt,nt,nt,3.3
Cc1ccc(NCC(=O)NN=Cc2ccc(-c3cccc(C(F)(F)F)c3)o2)cc1,nt,nt,nt,3.6
CCCc1cc(NC(=O)CCl)n(-c2ccccc2)n1,78.6*,8.9,1.8,4.6
Cc1cccc(C(=O)NCC(=O)OCC(=O)N(C)CC(=O)Nc2ccc(F)cc2)c1,40.3*,nt,12.1,-0.4
O=c1c2c3nc4ccccc4nc3n(CC3CCCO3)c2ncn1CCc1ccccc1 (stereo not given),6.5,27.5,51.3*,-92.6
CC(=NNC(=S)NCC(C)(C)C)c1cc(F)cc(F)c1O,nt,nt,nt,-5.3
O=C(NCCCO)/C(=C/c1ccc(-c2cccc([N+](=O)[O-])c2)o1)NC(=O)c1ccccc1,0.6,4.2,-24.6,21.7*
NC(=O)c1ccsc1NC(=O)c1ccc(S(=O)(=O)N2CCCC2)cc1,0.1,-2.9,-1.4,7.4
COc1cc(C=NNC(=O)C(C)Nc2n[nH]c(=O)[nH]c2=O)cc(OC)c1O (stereo not given),nt,nt,nt,-0.4
O=C(NN=Cc1ccc(N2CCCCC2)o1)c1ccccc1,nt,nt,nt,6.9
c1cc(Nc2ncnc3sc4c(c23)CCC4)ccn1,4.5,53.6*,nt,-238.6
O=C(Nc1ccc2nc3ccccc3nc2c1)c1ccc(Br)cc1,0.2,57.4*,-38.6,1.2
O=C(CCSc1ccc(Cl)cc1)c1ccco1,19.9*,0.2,-2.5,1.7
Cc1ccsc1C=NNC(=O)CNC(=O)c1ccco1,nt,nt,nt,1.8
Cc1cc(C)c(S(=O)(=O)/N=C2\C=C(Nc3ccc(C(=O)O)cc3)C(=O)c3ccccc32)c(C)c1,25.1*,47.3,-51.4,nt
Cc1ccc(C)c(OCCCC(C)(C)C(=O)O)c1,-3.3,5.8,-3.4,3.4
CC(=O)c1cccc(N2Cc3ccccc3C2=NC(=O)CCl)c1,77.2*,7.5,8.7,2.9
CC(=O)ON=Cc1c(C)c(C=O)n2ccccc12,nt,nt,nt,6.4
CC(=O)OCc1c(C(F)(F)F)nn(C)c1Oc1ccccc1,1.2,-8.7,-7.4,5.2
O=C(Cc1cc(=O)oc2cc(O)ccc12)NCC1CCC(C(=O)O)CC1 (stereo not given),4.0,55.4*,nt,i
SMILES,Fh CTSL1 inh,UBC9 SUMO inh,Neddylation inh,UCH37 DUB inh
O=C(NCCN1CCN(c2ccccc2F)CC1)c1cccn2c(=O)c3ccccc3nc12,-2.3,-10.4,42.6*,-29.8
COc1ccc(C=Nn2c(C)cc(C)c(C(N)=O)c2=O)cc1,nt,nt,nt,3.5
COc1ccc(CN=C2NN=C(c3ccc(Cl)cc3)CS2)cc1,0.2,-11.9,-9.0,4.3
Cn1c(=O)c2nc3ccccc3nc2n(C)c1=O,-1.7,21.7,14.4,-149.9
CC(C)(C)c1cc(NC(=O)CCl)n(-c2ccccc2)n1,56.6*,-2.3,1.8,3.4
CN1CCN(CCC(=O)NN=Cc2ccccc2F)CC1,nt,nt,nt,0.9
Cc1ccccc1COc1cccc(C=NNC(=O)c2nnn(-c3nonc3N)c2C)c1,nt,nt,nt,4.7
CCOc1ccc(-c2ccc3nnc(SCC(=O)NCC4CCCO4)n3n2)cc1 (stereo not given),2.9,nt,53.7*,-96.2
COc1cccc([C@@H]2CC=C(C(=O)O)[C@H](c3ccccc3)N2S(=O)(=O)c2ccc(C)cc2)c1,3.9,nt,-5.3,1.1
CCN1CCN(C(=O)/C=C/c2cccc(Cl)c2)CC1,4.4,1.7,1.8,4.9
CCN1CCN(CCCNC(=O)c2ccc3c(c2)N(Cc2ccccc2)CCS3)CC1,41.9*,25.4,31.5,i
Cc1ccc(NC(=O)c2cc(-c3ccco3)on2)cc1C,21.2*,10.5,nt,-16.9
COc1ccccc1C=NNc1cc(C)nc(N2CCOCC2)n1,nt,nt,nt,-47.0
CC(=O)N(Cc1nc2sc(C)c(C)c2c(=O)[nH]1)C1CCCC1,26.6*,7.5,0.7,2.3
CCOc1ccccc1C=NNc1ccnc(=O)[nH]1,nt,nt,nt,6.2
